NPY-Y2 PAM-ag – potentiates or activates human NPY-Y2 receptor; activation, % at 3.6 µM; cells expressing NPY-Y2, potentiator/agonist read-out; actives 0.45% (n = 220,000); AID 1359; in the data active means activation above about 27%;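 further: cells stimulated with NPY near EC25 plus isoproterenol at EC100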
Target sequence (P49146 whole entry, looked up): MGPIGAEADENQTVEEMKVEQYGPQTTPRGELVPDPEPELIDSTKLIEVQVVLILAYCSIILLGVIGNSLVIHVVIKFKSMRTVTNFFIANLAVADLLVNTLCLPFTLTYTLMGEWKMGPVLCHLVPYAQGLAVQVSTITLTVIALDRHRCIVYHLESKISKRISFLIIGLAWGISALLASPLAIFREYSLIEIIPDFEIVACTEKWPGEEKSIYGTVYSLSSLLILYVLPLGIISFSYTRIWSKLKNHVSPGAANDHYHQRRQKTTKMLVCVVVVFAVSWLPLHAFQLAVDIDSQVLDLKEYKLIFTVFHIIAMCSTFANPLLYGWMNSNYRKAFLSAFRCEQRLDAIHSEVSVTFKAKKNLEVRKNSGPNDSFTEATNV
PGE2 EP2 inh – EP2 receptor (human) inhibition | P43116 | C6 glioma cells expressing human EP2, cAMP TR-FRET; cells stimulated with saturating PGE2 | inhibition, % at 25 µM | actives 0.52% (n = 260,000) | AID 1422;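 active means percent inhibition above 40 after rounding to a whole number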;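 further: rat C6 glioma host cells with rolipram phosphodiesterase inhibitor present; the protocol text gives 20 µM as final concentration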
Target sequence (P43116 whole entry, looked up): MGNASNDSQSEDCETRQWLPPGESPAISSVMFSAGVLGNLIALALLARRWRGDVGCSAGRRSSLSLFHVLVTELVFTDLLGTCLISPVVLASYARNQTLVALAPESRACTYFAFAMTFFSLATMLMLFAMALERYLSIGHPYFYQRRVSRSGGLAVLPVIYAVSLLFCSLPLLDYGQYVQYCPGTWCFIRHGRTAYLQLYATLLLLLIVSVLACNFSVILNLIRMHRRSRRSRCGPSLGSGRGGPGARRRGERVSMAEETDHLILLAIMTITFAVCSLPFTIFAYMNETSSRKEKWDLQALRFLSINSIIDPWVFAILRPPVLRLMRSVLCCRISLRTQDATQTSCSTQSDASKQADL
NPY Y2 blocker – blocks the human neuropeptide Y Y2 receptor. NPY-Y2 expressing cells, antagonist mode. P49146. actives 0.99% (n = 140,000). inhibition, % at 2.7 µM; in the data active means inhibition above about 17%
NPY Y1 blocker – NPY-Y1 (human) receptor antagonism; P25929; HEK293-CNG Y1 cells, membrane potential fluorescence; NPY at EC95, then isoproterenol; inhibition, % at 3.6 µM; actives 1% (n = 200,000);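 active means inhibition above the campaign mean inhibition of all tested compounds plus 3 SD, cut at about 20% in these data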
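Benchmarks – high control isoproterenol alone, low control NPY with isoproterenol · Material – HEK293 Y1/CNG channel cell line · Times – dye 3 h, compound 60 min room temperature, stimulation 45 min · Probe or stimulus – NPY (25 nM), isoproterenol (1 µM), Ro 20-1724 (25 µM) · Evaluation – % inhibition of NPY effect · Signal – fluorescence, membrane potential probe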
EP2 modulator – modulators of human EP2 prostaglandin E2 receptor; AID 940; P43116; induction, % at 25 µM; EP2-expressing cells, cAMP HTRF FRET, PGE2 co-stimulation; actives 0.83% (n = 260,000);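 active means compounds whose cAMP rise, as percent of the full-agonist control response, exceeds 60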;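 further: rat C6 glioma line stably carrying human EP2 under a CMV promoter; the protocol text gives 20 µM as final concentration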
NPY-Y1 PAM-ag – human NPY-Y1 potentiation or agonism, primary screen; activation, % at 3.6 µM; NPY-Y1 expressing cells, potentiator/agonist activation; actives 0.37% (n = 220,000); in the data active means activation above about 33%, passing the limit was not always enough;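 further: cells stimulated with NPY at EC10 then isoproterenol at EC100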
A number is an active result; 0 = inactive; - = no result shown; ! = not active in a repeat. The list is not random: actives were taken first. Their share in the collection is about 2.8%.

SMILES | NPY-Y2 PAM-ag | PGE2 EP2 inh | NPY Y2 blocker | NPY Y1 blocker | EP2 modulator | NPY-Y1 PAM-ag
CCc1cc2c(C)cc(C)cc2nc1SCC(=O)Nc1ccc2c(c1)OCO2 | - | 0 | - | - | 0 | -
O=C(CSc1nc2ccccc2c(=O)n1Cc1ccco1)N1CCCC1 | 0 | 0 | - | 0 | 0 | 0
Nc1nc2c(C(=O)NCc3cccs3)nnn2c2cccc(Cl)c12 | - | 48.9 | - | - | 0 | -
CCCN(c1ccc(C(C)C)cc1)S(=O)(=O)c1c(C)noc1C | 0 | 0 | 28 | 22 | 0 | 0
COc1cc2c(cc1NC(=S)Nc1cccc3ccccc13)oc1ccccc12 | 0 | 42.5 | 0 | 0 | 0 | 0
CCn1c(-c2csc3c2CCCC3)n[nH]c1=S | 0 | 0 | 0 | 0 | 0 | 0
C=CCn1cnc2scc(-c3ccc(OCC)cc3)c2c1=O | - | 0 | - | - | 0 | -
N=C(N)c1ccc(-c2ccc(-c3ccc(C(=N)N)cc3)o2)cc1 | - | 52 | - | - | 0 | -
CCC(C)(C)NC(=O)C(c1ccccc1F)N(Cc1ccco1)C(=O)Cn1nnc2ccccc21 (configuration not stated) | 0 | 0 | 73 | 96 | 0 | 0
COc1cc(C2SCCCCCCCCCCSC(c3ccc(O)c(OC)c3)SCCCCCCCCCCS2)ccc1O (configuration not stated) | - | 41 | - | - | 0 | -
COc1cc(C2C(C(=O)OC(C)C)=C(C)NC3=C2C(=O)CC(C)(C)C3)ccc1O (configuration not stated) | - | 0 | - | - | 0 | -
CCOC(=O)CN1C(=O)C(CC)Oc2ccccc21 (configuration not stated) | 0 | 0 | 0 | 0 | 0 | 0
C=C(C)Cn1c(SCc2ccc(Cl)cc2)nc2c1c(=O)[nH]c(=O)n2C | - | 0 | - | - | 71 | -
CC1CCC(C(C)C)C(OC(=O)Cn2c(-c3ccc(F)cc3)[n+](C)c3ccccc32)C1 (configuration not stated) | 0 | 0 | 46 | 61 | 0 | 0
COC(=O)CC1=C(C(=O)OC)C(c2ccc(OC)c(OC)c2)C(C#N)=C(N)O1 (configuration not stated) | - | 0 | - | - | 0 | -
Cc1ccc([N+](=O)[O-])c(OCC(O)CNC(C)(C)C)c1 (configuration not stated) | 105 | 0 | - | - | 0 | 113
CCC(C(=O)OC)n1c(-c2ccccc2)nc2ccccc2c1=O (configuration not stated) | 0 | 0 | - | 0 | 69! | 0
CCOc1ccccc1NC(=O)CSc1nc(C2CC2)nc2sc(C)c(C)c12 | - | 0 | - | - | 61 | -
O=C(NCc1nc(-c2ccncc2)n[nH]1)C1(c2ccc(Cl)cc2)CCC1 | - | 0 | - | - | 0 | -
O=C(c1ccccc1)N1CCN(C(=O)c2ccncc2)CC1 | 0 | 0 | 0 | 0 | - | 0
O=C(NCCCO)C1CCN(S(=O)(=O)c2ccc(F)cc2)CC1 | - | 0 | - | - | 0 | -
c1ccc2c(NCC3CCCO3)nc(N3CCCCC3)nc2c1 (configuration not stated) | 0 | 0 | - | 0 | 0 | 0
CCc1[nH]nc2c1C(c1ccsc1)C(C#N)=C(N)O2 (configuration not stated) | 0 | 0 | 0 | 0 | 0 | 0
COc1ccccc1NC(=O)CSc1nnc(CSCc2ccc(F)cc2)n1C | - | 0 | - | - | 0 | -
COC(=O)CSc1nnc(-c2ccc(S(=O)(=O)N3CCCCC3)cc2)o1 | 42 | 0 | 0 | 0 | 0 | 63
SMILES | NPY-Y2 PAM-ag | PGE2 EP2 inh | NPY Y2 blocker | NPY Y1 blocker | EP2 modulator | NPY-Y1 PAM-ag
C=C[C@@]1(C)CC(=O)[C@@]2(O)[C@](C)(O1)[C@@H](OC(C)=O)[C@@H](O)C1C(C)(C)CC[C@H](O)[C@@]12C (some centres not stated) | - | 0 | - | - | 104.1 | -
C[N@@+]1(Cc2ccc(Cl)c(Cl)c2)CCC[C@@H]1c1ccc[n+](Cc2ccc(Cl)c(Cl)c2)c1 | - | 50 | - | - | 0 | -
O=C(Nc1ccc(Cl)c(C(F)(F)F)c1)NC1CC2CCCC(C1)N2Cc1ccccc1 (configuration not stated) | 0 | 51 | - | 0 | 0 | 0
CCOC(=O)c1c(-c2ccc(C)c(C)c2)csc1NC(=O)COC | - | 0 | - | - | 92.9 | -
CCCc1[nH][nH]c(=O)c1C(c1cccc(Cl)c1)C(C#N)C#N (configuration not stated) | 0 | 0 | 57.8 | 50.4 | 0 | 0
COc1ccc2c(OC)cc(=O)n(C)c2c1 | 0 | 0 | 0 | 0 | 0 | 0
CCSCC1COC(c2cccn2Cc2ccc(C)cc2)=N1 (configuration not stated) | 0 | 0 | 0 | 0 | 0 | 0
Cc1ccc(CN(CCCn2ccnc2)Cc2ccccc2N2CCCCC2)o1 | - | 0 | - | - | 0 | -
Cc1ccc(N(Cc2ccc([N+](=O)[O-])cc2)C(=O)c2ccco2)cc1C | 0 | 0 | 0 | 0 | 63 | 0
COc1ccccc1C1(NC(=O)Cn2c(C)nc3ccccc32)CCCC1 | - | 0 | - | - | 0 | -
CC(Sc1nnc(-c2ccc(Cl)cc2Cl)n1Cc1ccccc1)C(=O)Nc1nccs1 (configuration not stated) | 0 | 0 | 29 | 26 | 0 | 0
COc1ccc(NC(=S)NNC(=S)Nc2cccc(C(F)(F)F)c2)cc1 | 0 | 0 | - | - | 0 | 43
C#CC(=O)N(c1ccc(-n2cnnn2)c(C)c1)C(C(=O)NC1CCCC1)c1ccccc1 (configuration not stated) | - | 0 | - | - | 0 | -
Cc1cccc2c(=O)c(C(=O)N3CCCCCC3)c[nH]c12 | 0 | 0 | 22 | 21 | 0 | 0
Oc1ccc(Cn2c(-c3ccc(O)cc3)nc3ccccc32)cc1 | - | 47 | - | - | 0 | -
CCC(=O)c1cn(CC(=O)NCCOC)c2ccccc12 | - | 0 | - | - | 0 | -
CN(C)CCC[C@@H]1c2ccccc2Oc2ccc(C(F)(F)F)cc21 | - | 58.5 | - | - | 0 | -
CCCn1c(=N)n(CC(O)c2ccco2)c2ccccc21 (configuration not stated) | 0 | 0 | 0 | 0 | 0 | 0
CCOC(=O)C(=O)Nc1sc(C(=O)Nc2cccc(Cl)c2)c(C)c1C(=O)OC | - | 0 | - | - | 0 | -
COc1ccc(CC(=O)Nc2nnc(COc3ccc(Cl)cc3)s2)cc1OC | - | 0 | - | - | 0 | -
CCOC(=O)CSc1nc2ccccc2c(=O)n1CC | 0 | 0 | 0 | 0 | 0 | 0
O=C(NCC1(c2ccccc2)CCCC1)C1(c2ccccc2)CCCC1 | 0 | 0 | 0 | 0 | 62 | 0
O=C(/C=C/c1cccc([N+](=O)[O-])c1)Nn1c(-c2ccccc2F)nc2ccccc2c1=O | 0 | 0 | 65.8 | 46.1 | 0 | 0
COc1ccc(CN2CCC(CNC(=O)c3c(OC)cccc3OC)CC2)cc1 | - | - | - | - | 0 | -
O=C(Nc1c(C(=O)C2CC2)oc2ccccc12)c1ccc(Cl)cc1 | 0 | 0 | 0 | 0 | 64 | 0
SMILES | NPY-Y2 PAM-ag | PGE2 EP2 inh | NPY Y2 blocker | NPY Y1 blocker | EP2 modulator | NPY-Y1 PAM-ag
CCC(=O)OCN1C(=O)C=CC1=O | - | 82 | - | - | 0 | -
Cc1nc(C/C(=N\Nc2ccccc2)c2ccc(O)cc2O)cs1 | 0 | 0 | - | 0 | 64 | 0
COc1ccc(-c2ccc(=O)n(CC3CCN(C(=O)C(C)(C)C)CC3)n2)cc1 | - | - | - | - | 0 | -
Cc1ccccc1NC(=S)N(Cc1ccccc1)Cc1cccs1 | 0 | 0 | - | 22 | 0 | 0
Cc1ccccc1CN1C2=NCCN2C(=O)C2=C1CCN(Cc1ccccc1)C2 | - | 48.5 | - | - | 0 | -
Cc1c(NC(=O)c2ccncc2)c(=O)n(-c2ccccc2)n1C | - | 0 | - | - | 0 | -

Assay outcomes (PubChem BioAssay)
